Assay outcomes deposited in PubChem BioAssay by Johns Hopkins Ion Channel Center.
KCNK3 block – human KCNK3 channel inhibition, primary screen; AID 602410; CHO-KCNK3 thallium flux, FluxOR fluorescence; active compounds read low; O14649; B-score at 10 µM; 340,000 tested, 0.84% active;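 active = B-score under library mean minus 4 SD, starting fluorescence ratio at most library mean plus 5 SD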;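 note: more negative B-score means stronger inhibition of thallium flux through KCNK3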
KCNQ1 pot – potentiators or activators of human KCNQ1 potassium channel; P51787; CHO-K1 KCNQ1, thallium flux FluxOR fluorescence; active compounds read high; B-score at 10 µM; 310,000 tested, 0.35% active;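 active = fluorescence ratio B-score, a plate-corrected score, at least three library SD, with initial intensity B-score within 5 SD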
Target sequence (P51787 whole entry, looked up): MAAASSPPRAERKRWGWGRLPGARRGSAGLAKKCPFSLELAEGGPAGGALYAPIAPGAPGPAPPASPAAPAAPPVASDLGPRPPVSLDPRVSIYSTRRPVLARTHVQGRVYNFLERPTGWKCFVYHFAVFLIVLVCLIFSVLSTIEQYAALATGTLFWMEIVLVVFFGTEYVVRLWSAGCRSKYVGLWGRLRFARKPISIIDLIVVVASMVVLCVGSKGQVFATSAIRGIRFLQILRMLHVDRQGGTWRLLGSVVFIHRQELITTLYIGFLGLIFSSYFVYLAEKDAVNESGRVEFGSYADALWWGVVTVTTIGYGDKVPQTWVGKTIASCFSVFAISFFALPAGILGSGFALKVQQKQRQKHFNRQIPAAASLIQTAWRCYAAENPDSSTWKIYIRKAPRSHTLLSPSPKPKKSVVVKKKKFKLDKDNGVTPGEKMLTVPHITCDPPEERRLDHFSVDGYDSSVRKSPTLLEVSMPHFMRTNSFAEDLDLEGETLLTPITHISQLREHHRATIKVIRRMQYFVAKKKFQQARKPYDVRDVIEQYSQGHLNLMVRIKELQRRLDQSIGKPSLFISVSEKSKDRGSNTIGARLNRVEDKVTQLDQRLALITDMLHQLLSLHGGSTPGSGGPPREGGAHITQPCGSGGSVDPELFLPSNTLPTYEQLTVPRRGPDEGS
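System: CHO-K1 cells stably expressing KCNQ1 / Medium: assay buffer for compound exposure, DMSO matched across wells / Reagent: thallium- and potassium-containing depolarizing buffer / Compound: one concentration, matched DMSO / Incubation: 20 min compound pretreatment at room temperature / Measured by: kinetic FluxOR fluorescence, 10 s baseline plus 110 s post-stimulus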
hERG protect – shields human hERG channel from block by proarrhythmic agents; AID 1511; activation (rescue from dofetilide block), less the hit threshold, % at 10 µM; CHO-hERG, FluxOR thallium flux, dofetilide IC70 present; 310,000 tested, 0.51% active;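 active = activation above the mean of controls blocked by dofetilide plus 5 SD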;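 note: thallium influx through hERG after potassium depolarization seen as dye fluorescence rise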
KCNK9 inh – human KCNK9 channel inhibition | B-score at 10 µM | AID 488922 | 310,000 tested, 1.2% active | HEK293 KCNK9, FluxOR thallium flux fluorescence; active compounds read low | Q9NPC2;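 active = ratio B-score over 3 SD below the library mean, with starting fluorescence within 5 SD of its mean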;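 note: negative B-score means less thallium flux so channel inhibition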
Kir21 inh – blocks the mouse Kir2.1 inward-rectifier potassium channel; P35561; HEK293-Kir2.1, FluxOR thallium flux fluorescence; active compounds read low; B-score at 10 µM; 310,000 tested, 0.85% active; AID 1672;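 active = fluorescence ratio B-score at or below minus 3 SD of library scores, with starting-brightness B-score within 2 SD, cut at about -4.2 in these data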;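 note: channel flux triggered by added potassium and thallium sulfate stimulus; B-score of peak minus minimum fluorescence over baseline after thallium stimulus; more negative B-score means stronger Kir2.1 block with less thallium influx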
KCNQ1 inh – inhibitors of human KCNQ1 potassium channel; AID 2642; 310,000 tested, 1.3% active; B-score at 10 µM; P51787; CHO-K1 KCNQ1, FluxOR thallium flux fluorescence; active compounds read high;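 active = compounds whose thallium flux B-score, printed positive for inhibition, exceeds three library SD while starting fluorescence stays within three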;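 note: channel opened by potassium depolarization with thallium stimulus after 20 min compound exposure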
A number is an active result; 0 = inactive; - = no result given. Hits are enriched below; roughly 3.7% of the tested compounds scored in any of these assays.

SMILES | KCNK3 block | KCNQ1 pot | hERG protect | KCNK9 inh | Kir21 inh | KCNQ1 inh
CCOc1cc(/C=C2\C(=N)N3N=C(S(C)(=O)=O)SC3=NC2=O)ccc1OCCOc1cccc(OC)c1 | 0 | 0 | 0 | 0 | 0 | 0
CC1Cc2ccccc2N1S(=O)(=O)c1cccc(C(=O)NCc2ccncc2)c1 (stereo unspecified) | -9.5 | - | - | - | - | -
C=CCn1c(=S)[nH]c2sc3c(c2c1=O)CCCC3 | 0 | 65 | 12.1 | 0 | 0 | 0
CCOC(=O)c1c(C)[nH]c(C)c1C(=O)CSc1nc2ccccc2n1CCOC | 0 | 0 | 0 | 0 | 0 | 0
Cc1ccc2nc(N(CCCN(C)C)C(=O)c3cc(-c4cccs4)nc4ccccc34)sc2c1 | 0 | 0 | 0 | 0 | 0 | 8
CN(Cc1ccccc1)C(=S)NC(=O)c1cccs1 | 0 | 39 | 0 | 0 | 0 | 0
Cc1cc(/C=C2/SC(=S)N(c3cccc(C(F)(F)F)c3)C2=O)c(C)n1-c1cccnc1 | 0 | 0 | 0 | 0 | 0 | 6
CC(C)(C)c1nnc(NC(=O)c2cccnc2)s1 | 0 | 0 | 0 | 0 | 0 | 0
COc1ccc(C2=NN(c3ccccc3)C(=O)/C2=C\c2ccc(O)c(OC)c2)cc1 | 0 | 0 | 0 | 0 | 0 | 11
Cc1ccc(C(=O)COC(=O)CNC(=O)c2ccccc2)s1 | 0 | - | - | - | - | -
Cc1cccc(N2CCN(C(=O)CNC(=O)c3cccc([N+](=O)[O-])c3)CC2)c1C | 0 | 0 | 12 | 0 | 0 | 0
CCN(CC)S(=O)(=O)c1ccc(OCC2CCCCO2)c([N+](=O)[O-])c1 (stereo unspecified) | 0 | 0 | 0 | 0 | 0 | 0
O=C(COC(=O)c1cc(Cl)ccc1O)NCC1CCCO1 (stereo unspecified) | 0 | 0 | 0 | 0 | 0 | 0
OCC1(CCCc2ccccc2)CCN(Cc2ccc(F)cc2)CC1 | 0 | 0 | 0 | 0 | -6.2 | 0
Cc1nn(-c2ccccc2)c(N2CCCC2)c1/C=N/NC(=S)Nc1cc(C(F)(F)F)ccc1Cl | 0 | 0 | 0 | 0 | 0 | 0
CC(CCc1ccccc1)NC(=O)Cc1ccccc1 (stereo unspecified) | 0 | 0 | 0 | 0 | 0 | 0
CCOC(=O)c1cc(C)sc1NC(=O)CSc1nnnn1C | 0 | 0 | 0 | 0 | 0 | 0
C=CCC1(CC=C)CCCN1C(=O)c1cc(COc2ccc(C)nc2)on1 | 0 | 0 | 0 | 0 | 0 | 8
CCC(c1nnc(SCC(=O)Nc2c(F)cccc2F)n1Cc1ccccc1)N(C)C (stereo unspecified) | 0 | 0 | 0 | 0 | 0 | 0
COc1ccc(N2CCN(CC(=O)Nc3ccc(C)cc3)CC2)cc1 | 0 | 0 | 0 | 0 | 0 | 0
O=C(Nc1cccc(S(=O)(=O)N2CCCCC2)c1)c1cc2ccccc2o1 | -11 | - | - | - | - | -
CC(C)C[C@H](NC(=O)c1nc[nH]c1C(=O)NCC(=O)OC(C)(C)C)C(=O)OCc1ccccc1 | 0 | 0 | 0 | 0 | 0 | 0
Cc1ccc(OCc2cc(C(=O)N3CCCC3)no2)cn1 | 0 | 0 | 0 | 0 | 0 | 0
C=CCN(CC=C)C(=S)NC(=O)c1ccc(-c2ccccc2)cc1 | 0 | 15 | 0 | 0 | 0 | 0
[O-][n+]1c2c(c3c4non(O)c4ccc31)CCCC2 | 0 | 0 | 0 | 0 | 0 | 6
SMILES | KCNK3 block | KCNQ1 pot | hERG protect | KCNK9 inh | Kir21 inh | KCNQ1 inh
CSC(SC)=C(C#N)C(=O)c1ccccc1 | 0 | 0 | 0 | 0 | -4.4 | 11
C=CCN(CC=C)C(=S)NC(=O)/C=C/c1ccc(OC)cc1 | 0 | 0 | 12 | 0 | 0 | 0
C[C@H](NC(=O)c1nc[nH]c1C(=O)NC(c1ccccc1)c1ccccc1)C(=O)OC(C)(C)C | 0 | 0 | 0 | -7 | 0 | 0
O=C(Nc1ccccc1)N(O)c1ccc(Cl)cc1 | 0 | 0 | 0 | 0 | 0 | 6
CC(C(Sc1ccccc1N)c1ccccc1)[N+](=O)[O-] (stereo unspecified) | 0 | 0 | 0 | 0 | -7.2 | 0
COC(=O)c1cc(NC(=O)c2cc(-c3ccc(C(F)(F)F)cc3)oc2C(F)(F)F)ccc1N1CCOCC1 | 0 | 0 | 0 | 0 | 0 | 8
COc1cccc([C@@H]2Oc3ccc(OC)cc3C(=O)[C@H]2OC(=O)NCc2ccc3c(c2)OCO3)c1 | - | 0 | 4.6 | 0 | 0 | 0
CCCNC(=O)c1onc(CSc2ccccc2)c1C(=O)NCCC | 0 | 0 | 0 | 0 | 0 | 0
O=[N+]([O-])c1cc(C(F)(F)F)ccc1NCCNC(=S)Nc1ccc(Cl)cc1 | 0 | 0 | 0 | 0 | 0 | 6
Cc1cccc2sc(NS(=O)(=O)c3ccccc3)nc12 | 0 | 0 | 0 | 0 | 0 | 6
O=C(NC1CC1)c1cccc(NC(=O)C2CCCC2)c1 | 0 | - | - | - | - | -
Cc1ccc2c(CN(C)Cc3ccc(Cl)cc3Cl)cc(=O)oc2c1 | 0 | 0 | 0 | 0 | 0 | 0
CCn1cnc2scc(-c3ccccc3)c2c1=O | 0 | 0 | 0 | 0 | 0 | 0
COc1ccc(C2N=C(c3ccccc3)C(C)(C)N2O)cc1 (stereo unspecified) | 0 | 0 | 5.9 | 0 | 0 | 0
CCOc1ccc(NC(=O)c2ccc(NC(=O)CSc3nc4ccccc4c(=O)[nH]3)cc2)cc1 | 0 | 0 | 4.7 | 0 | 0 | 0
COc1ccc(NS(=O)(=O)c2cccc(C(=O)NNC(=O)c3ccc(C)o3)c2)cc1 | 0 | - | - | - | - | -
CC(C)Cc1ccc(C(C)C(=O)Nc2cccnc2)cc1 (stereo unspecified) | 0 | 0 | 0 | 0 | 0 | 0
CCC/C=C(\CCC)C(NC(=O)c1ccc(C(F)(F)F)cc1)c1ccccc1 (stereo unspecified) | - | 0 | 0 | 0 | 0 | 6
COc1ccc(C)cc1-n1c(=O)c2ccccc2c2ccccc2c1=O | 0 | 0 | 0 | -8 | 0 | 0
O=C(CNC(=O)COc1ccccc1)NCCN1CCOCC1 | 0 | - | - | - | - | -
CC(C)CC(=O)Nc1ccc(C(=O)NNC(=S)NC(=O)C2CCCCC2)cc1 | 0 | 0 | 0 | 0 | 0 | 7
CCOC(=O)Cn1c(-c2ccccc2)nc2ccccc2c1=O | 0 | 0 | 0 | 0 | 0 | 0
CCc1nnc(NC(=O)C2CCC(CNc3c(N4CCC(C)CC4)c(=O)c3=O)CC2)s1 (stereo unspecified) | 0 | 0 | 0 | 0 | 0 | 0
Cc1cccc(NC(=S)NCC(C)CSc2ccc(Cl)cc2)c1 (stereo unspecified) | 0 | 0 | 0 | 0 | 0 | 9
N#CC1=C(N)N(c2ccccc2)C(c2cccc([N+](=O)[O-])c2)C1(C#N)C#N (stereo unspecified) | 0 | 0 | 0 | 0 | -9.7 | 0
CCC(=O)Nc1ccccc1C(=O)OC(c1ccccc1)c1ccccc1 | 0 | 0 | 0 | 0 | 0 | 0
COc1ccccc1Nc1ccc2nonc2c1[N+](=O)[O-] | 0 | 0 | 0 | 0 | 0 | 0
COC(=O)c1ccc(NC(=O)Nc2ccc(F)c(Cl)c2)cc1 | 0 | 0 | 0 | 0 | 0 | 6
Cc1cc(C)c(S(=O)(=O)c2ccccc2)c(OC(=O)c2c(Cl)cccc2Cl)n1 | 0 | 0 | 0 | -7.2 | 0 | 0
Cc1ccc(C(CC(=O)O)NC(=O)CN2C(=O)c3ccccc3C2=O)cc1 (stereo unspecified) | 0 | 0 | 0 | 0 | 0 | 0
